Data from ChEMBL document CHEMBL5705885, “CYT387, a selective JAK1/JAK2 inhibitor: in vitro assessment of kinase selectivity and preclinical studies using cell lines and primary cells from polycythemia vera patients” (Leukemia, 2009).

Legend:
[1] = biological target: Serine/threonine-protein kinase Nek9 (Homo sapiens, UniProt Q8TD19); assay: Inhibition of NEK9 (unknown origin)
[2] = biological target: Serine/threonine-protein kinase N1 (Homo sapiens, UniProt Q16512); conditions: dose 100.0 nM
[3] = Antiproliferative activity against human CHRF-288-11 cells harboring JAK2T875N mutant measured after 72 hrs by Alamar blue staining based analysis; format: functional, cell-based; conditions: CHRF-288-11, 72 h
Procedure, shortened: (§1)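 Cells were exposed for 72 h at 37 °C under 5% CO2 to compound made up as DMSO stock and diluted in culture medium. Proliferation was then read by Alamar Blue.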

BaF3 = assay: Antiproliferative activity against mouse BaF3 cells harboring TEL-JAK2 measured after 72 hrs by Alamar blue staining based analysis; format: functional, cell-based; conditions: BaF3, 72 h
Procedure, shortened: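 Murine Ba/F3 cells carrying TEL/JAK2 or TEL/JAK3 fusions, grown in DMEM with 10% fetal calf serum. Compound stocks in DMSO were diluted in culture medium. Proliferation was read by Alamar Blue after 72 h incubation at 37 °C under 5% CO2.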

[4] = biological target: Dual specificity protein kinase CLK1 (Homo sapiens, UniProt P49759); conditions: dose 100.0 nM
[5] = biological target: Muscle, skeletal receptor tyrosine-protein kinase (Homo sapiens) (UniProt O15146); conditions: dose 100.0 nM
[6] = biological target: Interleukin-1 receptor-associated kinase 4 (Homo sapiens, UniProt Q9NWZ3); assay: Inhibition of IRAK4 (unknown origin)
[7] = biological target: T1, Serine/threonine-protein kinase 26 (Homo sapiens, UniProt Q9P289); assay: Inhibition of MST4 (unknown origin)
Rhodopsin kinase GRK7 = Rhodopsin kinase GRK7 (Homo sapiens, UniProt Q8WTQ7); assay: Inhibition of GRK7 (unknown origin)
[8] = biological target: Muscle, skeletal receptor tyrosine-protein kinase (Homo sapiens, UniProt O15146); assay: Inhibition of MUSK (unknown origin)
[9] = biological target: Tyrosine-protein kinase Fgr (Homo sapiens) (UniProt P09769); conditions: dose 100.0 nM
[10] = biological target: Homeodomain-interacting protein kinase 4 (Homo sapiens, UniProt Q8NE63); assay: Inhibition of HIPK4 (unknown origin)
[11] = biological target: Testis-specific serine/threonine-protein kinase 1 (Homo sapiens) (UniProt Q9BXA7); conditions: dose 100.0 nM
[12] = biological target: Serine/threonine-protein kinase D2 (Homo sapiens) (UniProt Q9BZL6); conditions: dose 100.0 nM
[13] = biological target: T2, Calcium/calmodulin-dependent protein kinase type 1D (Homo sapiens, UniProt Q8IU85); conditions: dose 100.0 nM
Target sequence in this assay (Q8IU85 whole entry, looked up): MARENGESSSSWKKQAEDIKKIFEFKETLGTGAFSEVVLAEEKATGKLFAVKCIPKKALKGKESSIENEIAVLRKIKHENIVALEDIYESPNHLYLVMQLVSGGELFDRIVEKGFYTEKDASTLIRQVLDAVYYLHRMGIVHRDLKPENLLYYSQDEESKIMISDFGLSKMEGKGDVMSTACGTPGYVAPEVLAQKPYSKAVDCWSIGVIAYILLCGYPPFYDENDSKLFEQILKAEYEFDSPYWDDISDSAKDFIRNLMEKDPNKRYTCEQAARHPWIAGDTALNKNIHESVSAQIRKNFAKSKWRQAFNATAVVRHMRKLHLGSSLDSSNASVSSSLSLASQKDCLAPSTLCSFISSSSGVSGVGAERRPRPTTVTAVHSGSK

CMK = assay: Antiproliferative activity against human CMK cells harboring JAK3A572V mutant measured after 72 hrs by Alamar blue staining based analysis; format: functional, cell-based; procedure, shortened: as §1
[14] = biological target: Tyrosine-protein kinase Blk (Homo sapiens, UniProt P51451); assay: Inhibition of BLK (unknown origin)
[15] = biological target: Serine/threonine-protein kinase 25 (Homo sapiens, UniProt O00506); assay: Inhibition of STK25 (unknown origin)
[16] = biological target: Serine/threonine-protein kinase D1 (Homo sapiens) (UniProt Q15139); conditions: dose 100.0 nM
[17] = biological target: Casein kinase I isoform gamma-1 (Homo sapiens, UniProt Q9HCP0); assay: Inhibition of CSNK1G1 (unknown origin)
[18] = biological target: Insulin-like growth factor 1 receptor (Homo sapiens, UniProt P08069); assay: Inhibition of IGF1R (unknown origin)
[19] = biological target: Serine/threonine-protein kinase BRSK1 (Homo sapiens, UniProt Q8TDC3); assay: Inhibition of BRSK1 (unknown origin)
[20] = biological target: T1, Serine/threonine-protein kinase 26; conditions: dose 100.0 nM
Target sequence in this assay (Q9P289 2-416 limits assumed): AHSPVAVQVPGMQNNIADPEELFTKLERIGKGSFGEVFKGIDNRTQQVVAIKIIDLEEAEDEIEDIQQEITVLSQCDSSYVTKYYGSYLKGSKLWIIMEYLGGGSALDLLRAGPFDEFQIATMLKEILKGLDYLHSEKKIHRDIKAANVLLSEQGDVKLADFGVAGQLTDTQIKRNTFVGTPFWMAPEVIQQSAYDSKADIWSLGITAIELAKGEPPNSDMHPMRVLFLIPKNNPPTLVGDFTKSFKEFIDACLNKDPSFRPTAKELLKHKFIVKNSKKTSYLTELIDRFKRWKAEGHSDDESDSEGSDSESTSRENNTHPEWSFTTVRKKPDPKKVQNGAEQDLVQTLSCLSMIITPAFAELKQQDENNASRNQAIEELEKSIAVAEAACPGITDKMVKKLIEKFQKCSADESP

[21] = biological target: Tyrosine-protein kinase Fes/Fps (Homo sapiens, UniProt P07332); assay: Inhibition of FES (unknown origin)
[22] = biological target: Casein kinase I isoform gamma-2 (Homo sapiens, UniProt P78368); assay: Inhibition of CSNK1G2 (unknown origin)
[23] = biological target: T2, Calcium/calmodulin-dependent protein kinase type 1D; assay: Inhibition of CAMK1 delta (unknown origin)
Target sequence in this assay (Q8IU85 whole entry): as the sequence (Q8IU85 whole entry, looked up) above

[24] = biological target: Mitogen-activated protein kinase 3 (Homo sapiens, UniProt P27361); assay: Inhibition of MAPK3 (unknown origin)
[25] = biological target: Rho-associated protein kinase 2 (Homo sapiens, UniProt O75116); conditions: dose 100.0 nM
[26] = biological target: Death-associated protein kinase 3 (Homo sapiens, UniProt O43293); assay: Inhibition of DAPK3 (unknown origin)
[27] = biological target: Mitogen-activated protein kinase kinase kinase 8 (Homo sapiens, UniProt P41279); conditions: dose 100.0 nM
[28] = biological target: Serine/threonine-protein kinase Sgk1 (Homo sapiens) (UniProt O00141); conditions: dose 100.0 nM
[29] = biological target: Protein kinase C beta type (Homo sapiens, UniProt P05771); assay: Inhibition of PRKCB1 (unknown origin)
[30] = biological target: Calcium/calmodulin-dependent protein kinase type II subunit alpha (Homo sapiens, UniProt Q9UQM7); assay: Inhibition of CAMK2 alpha (unknown origin)
[31] = biological target: Macrophage-stimulating protein receptor (Homo sapiens, UniProt Q04912); assay: Inhibition of MST1R (unknown origin)
[32] = biological target: RAC-alpha serine/threonine-protein kinase (Homo sapiens, UniProt P31749); assay: Inhibition of AKT1 (unknown origin)
[33] = biological target: Tyrosine-protein kinase JAK2 (Homo sapiens) (UniProt O60674); conditions: dose 100.0 nM
Homo sapiens = organism: Homo sapiens; conditions: dose 100.0 nM
[34] = biological target: ALK tyrosine kinase receptor (Homo sapiens, UniProt Q9UM73); assay: Inhibition of ALK (unknown origin)
[35] = biological target: Phosphorylase b kinase gamma catalytic chain, liver/testis isoform (Homo sapiens, UniProt P15735); assay: Inhibition of PHKG2 (unknown origin)
[36] = biological target: Serine/threonine-protein kinase Nek6 (Homo sapiens, UniProt Q9HC98); assay: Inhibition of NEK6 (unknown origin)
[37] = biological target: Platelet-derived growth factor receptor alpha (Homo sapiens, UniProt P16234); conditions: dose 100.0 nM
[38] = biological target: Ribosomal protein S6 kinase alpha-3 (Homo sapiens, UniProt P51812); assay: Inhibition of RPS6KA3 (unknown origin)
[39] = biological target: Calcium/calmodulin-dependent protein kinase type IV (Homo sapiens, UniProt Q16566); assay: Inhibition of CAMK4 (unknown origin)
Aurora kinase C = Aurora kinase C (Homo sapiens, UniProt Q9UQB9); assay: Inhibition of AURKC (unknown origin)
[40] = biological target: Misshapen-like kinase 1 (Homo sapiens) (UniProt Q8N4C8); conditions: dose 100.0 nM

Sequence of Serine/threonine-protein kinase Sgk1 (Homo sapiens) (O00141 whole entry): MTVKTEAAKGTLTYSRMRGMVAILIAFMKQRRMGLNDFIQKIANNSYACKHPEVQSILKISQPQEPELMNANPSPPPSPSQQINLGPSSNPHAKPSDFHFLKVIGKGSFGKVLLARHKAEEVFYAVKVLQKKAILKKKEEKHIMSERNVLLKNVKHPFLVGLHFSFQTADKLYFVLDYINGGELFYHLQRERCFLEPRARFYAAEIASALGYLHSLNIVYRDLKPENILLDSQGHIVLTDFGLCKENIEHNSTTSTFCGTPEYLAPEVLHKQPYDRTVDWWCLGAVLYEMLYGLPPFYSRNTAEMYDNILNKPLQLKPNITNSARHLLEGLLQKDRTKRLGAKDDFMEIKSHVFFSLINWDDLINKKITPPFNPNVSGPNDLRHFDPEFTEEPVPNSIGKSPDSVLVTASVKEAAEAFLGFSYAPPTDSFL
Sequence of Rho-associated protein kinase 2 (O75116 whole entry, looked up): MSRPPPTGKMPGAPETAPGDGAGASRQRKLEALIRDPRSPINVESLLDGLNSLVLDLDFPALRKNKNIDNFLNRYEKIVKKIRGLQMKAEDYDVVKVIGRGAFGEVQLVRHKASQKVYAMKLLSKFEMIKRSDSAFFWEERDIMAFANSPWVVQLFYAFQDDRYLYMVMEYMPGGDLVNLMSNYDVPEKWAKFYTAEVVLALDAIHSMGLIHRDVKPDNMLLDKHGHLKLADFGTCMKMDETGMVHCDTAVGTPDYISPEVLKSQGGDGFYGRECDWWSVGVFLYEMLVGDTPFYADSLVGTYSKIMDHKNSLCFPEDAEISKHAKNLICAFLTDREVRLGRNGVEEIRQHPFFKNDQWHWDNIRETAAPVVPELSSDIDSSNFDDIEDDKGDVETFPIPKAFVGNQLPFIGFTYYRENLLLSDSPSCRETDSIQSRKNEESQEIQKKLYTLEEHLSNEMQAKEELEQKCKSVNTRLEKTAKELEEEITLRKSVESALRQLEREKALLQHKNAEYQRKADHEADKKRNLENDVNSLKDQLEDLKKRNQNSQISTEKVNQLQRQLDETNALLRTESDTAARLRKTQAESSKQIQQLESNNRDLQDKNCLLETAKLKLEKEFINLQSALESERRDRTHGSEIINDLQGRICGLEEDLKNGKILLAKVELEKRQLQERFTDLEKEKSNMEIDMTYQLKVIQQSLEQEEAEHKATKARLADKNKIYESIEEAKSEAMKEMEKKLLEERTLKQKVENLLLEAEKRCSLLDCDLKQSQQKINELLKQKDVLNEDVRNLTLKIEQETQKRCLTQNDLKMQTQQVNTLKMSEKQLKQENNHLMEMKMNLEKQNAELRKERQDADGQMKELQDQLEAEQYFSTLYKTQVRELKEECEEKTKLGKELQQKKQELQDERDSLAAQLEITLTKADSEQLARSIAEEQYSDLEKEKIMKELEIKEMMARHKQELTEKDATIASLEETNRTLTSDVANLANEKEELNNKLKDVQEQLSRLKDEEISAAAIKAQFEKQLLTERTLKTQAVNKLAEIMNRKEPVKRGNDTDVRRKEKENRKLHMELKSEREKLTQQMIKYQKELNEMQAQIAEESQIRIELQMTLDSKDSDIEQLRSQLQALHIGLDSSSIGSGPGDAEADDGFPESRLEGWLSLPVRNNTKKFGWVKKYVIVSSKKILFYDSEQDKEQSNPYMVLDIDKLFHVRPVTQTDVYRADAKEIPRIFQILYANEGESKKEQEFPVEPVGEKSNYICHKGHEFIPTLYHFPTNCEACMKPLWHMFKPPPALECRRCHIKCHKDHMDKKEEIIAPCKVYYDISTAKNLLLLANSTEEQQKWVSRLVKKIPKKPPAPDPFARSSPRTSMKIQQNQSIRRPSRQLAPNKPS
Sequence of Serine/threonine-protein kinase N1 (Q16512 2-942 limits assumed): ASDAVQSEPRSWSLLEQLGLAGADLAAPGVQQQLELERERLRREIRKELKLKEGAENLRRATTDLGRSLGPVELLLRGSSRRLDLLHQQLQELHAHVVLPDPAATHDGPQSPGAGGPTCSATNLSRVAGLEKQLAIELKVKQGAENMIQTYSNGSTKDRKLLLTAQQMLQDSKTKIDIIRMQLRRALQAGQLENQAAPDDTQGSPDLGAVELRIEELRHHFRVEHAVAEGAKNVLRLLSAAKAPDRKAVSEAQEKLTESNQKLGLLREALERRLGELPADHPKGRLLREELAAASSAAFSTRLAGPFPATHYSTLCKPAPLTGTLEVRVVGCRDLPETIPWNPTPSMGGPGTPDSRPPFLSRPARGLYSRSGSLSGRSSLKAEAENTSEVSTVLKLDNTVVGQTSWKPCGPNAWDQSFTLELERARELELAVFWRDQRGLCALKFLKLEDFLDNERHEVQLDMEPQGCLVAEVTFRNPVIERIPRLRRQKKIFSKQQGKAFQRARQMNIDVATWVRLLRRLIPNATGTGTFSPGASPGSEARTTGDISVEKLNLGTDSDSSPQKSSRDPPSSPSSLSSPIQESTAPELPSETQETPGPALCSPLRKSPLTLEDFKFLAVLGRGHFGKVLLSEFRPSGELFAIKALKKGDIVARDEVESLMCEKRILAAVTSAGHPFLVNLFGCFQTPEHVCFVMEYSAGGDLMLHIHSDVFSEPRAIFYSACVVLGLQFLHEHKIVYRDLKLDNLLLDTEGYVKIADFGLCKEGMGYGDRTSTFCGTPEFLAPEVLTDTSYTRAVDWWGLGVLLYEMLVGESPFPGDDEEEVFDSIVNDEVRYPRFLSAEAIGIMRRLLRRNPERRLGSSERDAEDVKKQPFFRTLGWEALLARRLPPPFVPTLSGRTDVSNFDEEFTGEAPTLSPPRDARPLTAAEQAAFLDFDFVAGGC
Sequence of Protein kinase C beta type (P05771 whole entry): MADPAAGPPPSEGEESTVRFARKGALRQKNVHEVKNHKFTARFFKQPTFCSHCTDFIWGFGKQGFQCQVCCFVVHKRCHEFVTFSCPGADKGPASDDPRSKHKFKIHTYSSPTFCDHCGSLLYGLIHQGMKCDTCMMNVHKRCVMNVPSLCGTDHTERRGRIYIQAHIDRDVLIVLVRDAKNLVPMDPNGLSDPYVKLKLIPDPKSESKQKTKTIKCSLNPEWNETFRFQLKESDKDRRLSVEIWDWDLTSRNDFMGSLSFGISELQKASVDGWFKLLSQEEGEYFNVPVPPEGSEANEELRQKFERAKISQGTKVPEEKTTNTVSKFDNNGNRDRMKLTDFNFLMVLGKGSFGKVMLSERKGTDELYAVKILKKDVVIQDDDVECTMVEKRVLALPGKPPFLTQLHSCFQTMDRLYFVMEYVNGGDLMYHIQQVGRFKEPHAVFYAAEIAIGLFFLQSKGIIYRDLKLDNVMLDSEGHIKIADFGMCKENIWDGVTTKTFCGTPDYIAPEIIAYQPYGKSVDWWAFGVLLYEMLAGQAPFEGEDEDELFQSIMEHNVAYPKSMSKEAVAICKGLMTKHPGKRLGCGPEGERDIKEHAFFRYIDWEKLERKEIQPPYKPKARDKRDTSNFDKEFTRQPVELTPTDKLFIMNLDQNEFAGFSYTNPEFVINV
Sequence of Aurora kinase C (Q9UQB9 whole entry): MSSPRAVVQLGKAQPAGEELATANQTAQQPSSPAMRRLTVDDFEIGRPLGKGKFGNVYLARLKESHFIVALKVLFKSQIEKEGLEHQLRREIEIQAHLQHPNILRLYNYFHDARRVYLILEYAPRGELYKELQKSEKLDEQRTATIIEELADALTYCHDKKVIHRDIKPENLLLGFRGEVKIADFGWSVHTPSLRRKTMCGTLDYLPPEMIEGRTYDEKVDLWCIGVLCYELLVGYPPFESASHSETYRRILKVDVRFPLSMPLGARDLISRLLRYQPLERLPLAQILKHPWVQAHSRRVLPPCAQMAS
Sequence of Casein kinase I isoform gamma-1 (Q9HCP0 whole entry, canonical isoform): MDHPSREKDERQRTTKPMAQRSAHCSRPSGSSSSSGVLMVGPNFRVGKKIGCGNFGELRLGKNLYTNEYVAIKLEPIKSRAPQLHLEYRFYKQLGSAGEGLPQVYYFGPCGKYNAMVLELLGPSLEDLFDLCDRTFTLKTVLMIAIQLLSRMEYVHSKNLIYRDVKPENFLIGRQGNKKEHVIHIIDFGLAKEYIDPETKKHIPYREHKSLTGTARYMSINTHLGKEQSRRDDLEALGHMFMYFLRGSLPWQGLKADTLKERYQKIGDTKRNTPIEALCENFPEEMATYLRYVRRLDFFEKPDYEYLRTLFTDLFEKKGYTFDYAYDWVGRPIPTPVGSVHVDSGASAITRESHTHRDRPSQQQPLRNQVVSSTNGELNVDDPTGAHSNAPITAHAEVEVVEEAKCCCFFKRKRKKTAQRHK

Compound `N#CCNC(=O)c1ccc(-c2ccnc(Nc3ccc(N4CCOCC4)cc3)n2)cc1` [MOMELOTINIB] has an IC50 [1] of under 1000 nM, an inhibition [2] of under 50% and an IC50 [3] of 1 nM. The IC50 (BaF3) was 724 nM, the inhibition [4] was under 50% and the inhibition [5] was under 50%. The IC50 [6] was over 1000 nM, the IC50 [7] was under 1000 nM and the IC50 (Rhodopsin kinase GRK7) was over 1000 nM. It also gave an IC50 [8] of under 1000 nM, an inhibition [9] of under 50% and an IC50 [10] of under 1000 nM. The inhibition [11] was under 50%, the inhibition [12] was under 50% and the inhibition [13] was under 50%. For the same compound, the IC50 (CMK) was 700 nM, the IC50 [14] was over 1000 nM and the IC50 [15] was over 1000 nM. For the same compound, the inhibition [16] was over 50%, the IC50 [17] was over 1000 nM and the IC50 [18] was over 1000 nM. It also gave an IC50 [19] of under 1000 nM, an inhibition [20] of under 50% and an IC50 [21] of over 1000 nM. It also gave an IC50 [22] of over 1000 nM, an IC50 [23] of under 1000 nM and an IC50 [24] of over 1000 nM. For the same compound, the inhibition [25] was over 50%, the IC50 [26] was over 1000 nM and the inhibition [27] was under 50%. The inhibition [28] was under 50%, the IC50 [29] was over 1000 nM and the IC50 [30] was over 1000 nM. The IC50 [31] was under 1000 nM, the IC50 [32] was over 1000 nM and the inhibition [33] was over 50%. For the same compound, the inhibition (Homo sapiens) was over 50%, the IC50 [34] was over 1000 nM and the IC50 [35] was over 1000 nM. It also gave an IC50 [36] of over 1000 nM, an inhibition [37] of under 50% and an IC50 [38] of over 1000 nM. For the same compound, the IC50 [39] was over 1000 nM, the IC50 (Aurora kinase C) was under 1000 nM and the inhibition [40] was under 50%.
